Measurements taken from ChEMBL document CHEMBL2331364, “A synthetic dolastatin 10 analogue suppresses microtubule dynamics, inhibits cell proliferation, and induces apoptotic cell death” (J Med Chem, 2013).
Where a SMILES comes first, the peptide text is derived from it. [ ]: non-standard residue; d: D form. The star is where a group is joined. X1 = COC1=CC(=O)N(C(=O)[C@@H](O*)C(C)C)[C@H]1Cc1ccccc1; NMe2Val = CC(C)[C@@H](C(=O)*)N(C)C; NMeV = CN[C@H](C(=O)O)C(C)C

What was measured:
HeLa [1] = assay: Inhibition of mitosis in human HeLa cells assessed as mitotic index at 200 nM after 24 hrs by Hoechst 33258 DNA staining assay (reference value: 4 +/- 0.3 %); type: functional; parameters: scale not given: the % may be the effect or the level left
Summary of the method: (§1)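 HeLa cells were treated for 24 or 48 h with compound or vehicle (0.1% DMSO). DNA was stained with Hoechst 33258 and mitotic cells were counted to give the mitotic index.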

HeLa [2] = assay: Inhibition of mitosis in human HeLa cells assessed as mitotic index at 300 nM after 24 hrs by Hoechst 33258 DNA staining assay (reference value: 4 +/- 0.3 %); type: functional; parameters: scale not given: the % may be the effect or the level left; summary of the method: as §1
HeLa [3] = assay: Cytotoxicity against human HeLa cells after 24 to 48 hrs by trypan blue assay; type: functional, cell-based
Summary of the method: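 Cells were seeded at 1 × 10^5 cells/mL, grown 24 h at 37 °C in 5% CO2, then given vehicle (0.1% DMSO) or 1–80 nM for a further 24 or 48 h. Attached plus floating cells were counted after trypan blue staining. Percent inhibition was plotted against concentration to give IC50. Average of three independent experiments.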

HeLa [4] = assay: Induction of apoptosis in human HeLa cells assessed as apoptotic cells at 700 nM after 24 hrs by annexin V-FITC/propidium iodide staining-based FACS analysis; type: functional
Summary of the method: (§2)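 HeLa cells were exposed for 10 or 24 h, then stained with annexin V and propidium iodide using an apoptosis kit. Apoptotic cells were quantified by FACS. Compounds were dissolved in DMSO.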

HeLa [5] = assay: Inhibition of mitosis in human HeLa cells assessed as mitotic index at 100 nM after 24 hrs by Hoechst 33258 DNA staining assay (reference value: 4 +/- 0.3 %); type: functional; parameters: scale not given: the % may be the effect or the level left; summary of the method: as §1
HeLa [6] = assay: Inhibition of mitosis in human HeLa cells assessed as mitotic index at 300 nM after 48 hrs by Hoechst 33258 DNA staining assay (reference value: 4 +/- 0.2 %); type: functional; parameters: scale not given: the % may be the effect or the level left; summary of the method: as §1
HeLa [7] = assay: Induction of apoptosis in human HeLa cells assessed as apoptotic cells at 700 nM after 10 hrs by annexin V-FITC/propidium iodide staining-based FACS analysis; type: functional; summary of the method: as §2
HeLa [8] = assay: Inhibition of mitosis in human HeLa cells assessed as mitotic index at 200 nM after 48 hrs by Hoechst 33258 DNA staining assay (reference value: 4 +/- 0.2 %); type: functional; parameters: scale not given: the % may be the effect or the level left; summary of the method: as §1
HeLa [9] = assay: Inhibition of mitosis in human HeLa cells assessed as mitotic index at 100 nM after 48 hrs by Hoechst 33258 DNA staining assay (reference value: 4 +/- 0.2 %); type: functional; parameters: scale not given: the % may be the effect or the level left; summary of the method: as §1
HeLa [10] = assay: Inhibition of mitosis in human HeLa cells after 24 hrs by Hoechst 33258 DNA staining assay; type: functional, cell-based; summary of the method: as §1
HeLa [11] = assay: Antiproliferative activity against human HeLa cells assessed as median dose after 24 hrs; type: functional
Summary of the method: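 HeLa cells treated for 24 h with each agent alone and in combinations. The median dose (Dm) was taken from the median dose plot, and combination index was computed as CI = (D)1/(Dx)1 + (D)2/(Dx)2.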

[12] = Inhibition of goat brain tubulin polymerization incubated for 20 mins prior to GTP addition measured for 30 mins by 90 degree light scattering-based fluorescence spectrophotometric method; parameters: species or system Capra hircus
Summary of the method: (§3)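 Goat brain tubulin (10 μM) was preincubated with compound (5 μM; or 1, 5, 7, 10 μM) in 1 M monosodium glutamate, 3 mM MgCl2, 1 mM EGTA, 25 mM Pipes pH 6.8 on ice for 20 min. GTP (1 mM) was then added and assembly followed by 90° light scattering at 400 nm for 30 min at 37 °C. Experiment run twice.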

Capra hircus [13] = organism: Capra hircus; conditions: 3 uM
Capra hircus [14] = organism: Capra hircus; assay: Inhibition of goat brain tubulin polymerization at 5 uM incubated for 20 mins prior to GTP addition measured for 30 mins by 90 degree light scattering-based fluorescence spectrophotometric method; summary of the method: as §3
SK-N-SH [15] = assay: Cytotoxicity against human SK-N-SH cells assessed as cell death at 50 uM after 72 hrs by MTT assay; type: functional
SK-N-SH [16] = assay: Cytotoxicity against human SK-N-SH cells assessed as cell death at 80 uM after 72 hrs by MTT assay; type: functional

Work on `COC(=O)Nc1nc2cc(C(=O)c3cccs3)ccc2[nH]1` [NOCODAZOLE] yielded an Activity (HeLa [1]) of 28%, an Activity (HeLa [2]) of 36% and an IC50 (HeLa [3]) of 178 nM. It also gave an Activity (HeLa [4]) of 50.5%, an Activity (HeLa [5]) of 22% and an Activity (HeLa [6]) of 11%. It also gave an Activity (HeLa [7]) of 14.7%, an Activity (HeLa [8]) of 13% and an Activity (HeLa [9]) of 14%. The inhibition (HeLa [10]) was “Dose-dependent effect”.

For `COc1cc2c(c(OC)c1OC)-c1ccc(OC)c(=O)cc1[C@@H](NC(C)=O)CC2` [COLCHICINE], the Activity (HeLa [11]) was 17.8 nM.

Work on `CC[C@H](C)[C@@H]([C@H](CC(=O)NC[C@H]1O[C@H](C(=O)N[C@@H](Cc2ccccc2)c2nccs2)[C@@H](OC)[C@@H]1OC)OC)N(C)C(=O)[C@@H](NC(=O)[C@H](C(C)C)N(C)C)C(C)C` yielded an IC50 (HeLa [3]) of 16 nM.

`COC1=CC(=O)N(C(=O)[C@@H](OC(=O)[C@@H]2CCCN2C(=O)[C@@H]2CCCN2C(=O)[C@H](C(C)C)N(C)C(=O)[C@@H](NC(=O)[C@H](C(C)C)N(C)C)C(C)C)C(C)C)[C@H]1Cc1ccccc1` [DOLASTATIN 15] (NMe2Val-V[NMeV]PP-X1) gave an IC50 [12] of 23000 nM.

With `CC[C@H](C)[C@@H]([C@@H](CC(=O)N1CCC[C@H]1[C@H](OC)[C@@H](C)C(=O)N[C@@H](Cc1ccccc1)c1nccs1)OC)N(C)C(=O)[C@@H](NC(=O)[C@H](C(C)C)N(C)C)C(C)C` [DOLASTATIN-10] the IC50 [12] was 1200 nM.

For `CC[C@H](C)[C@@H]([C@H](O)CC(=O)NC[C@H]1O[C@H](C(=O)NCc2ccccc2)[C@@H](OC)[C@@H]1OC)N(C)C(=O)[C@@H](NC(=O)[C@@H](NC)C(C)C)C(C)C`, the IC50 (HeLa [3]) was 12 nM.

Work on `CC[C@H](C)[C@@H]([C@@H](CC(=O)NC[C@H]1O[C@@H](C(=O)NCCc2ccccc2)[C@@H](OC)[C@@H]1OC)OC)N(C)C(=O)[C@@H](NC(=O)[C@@H](NC)C(C)C)C(C)C` yielded an IC50 (HeLa [3]) of 15 nM.

In the case of `CC[C@]1(O)C[C@@H]2CN(CCc3c([nH]c4ccccc34)[C@@](C(=O)OC)(c3cc4c(cc3OC)N(C)[C@H]3[C@@](O)(C(=O)OC)[C@H](OC(C)=O)[C@]5(CC)C=CCN6CC[C@]43[C@@H]65)C2)C1` [VINBLASTINE], the Activity (HeLa [11]) is reported as 2.3 nM, the IC50 [12] is reported as 1500 nM and the inhibition (Capra hircus [13]) is reported as 50%.

`CO[C@@H](/C(C)=C/C=C/C(C)=C/c1coc(C)n1)[C@@H](C)[C@@H]1C[C@H](O)[C@@]2(C)O[C@@H]2/C=C/[C@@H](C)[C@H]2C[C@H](CC(=O)O2)C[C@@H]2O[C@H]2C(=O)O1` [RHIZOXIN] gave an IC50 [12] of 6800 nM.

`CC[C@H](C)[C@@H](/C=C/C(=O)NC[C@H]1O[C@@H](C(=O)N[C@@H](Cc2ccccc2)C2=NCCS2)[C@@H](OC)[C@@H]1OC)N(C)C(=O)[C@@H](NC(=O)[C@@H](NC)C(C)C)C(C)C` showed an IC50 (HeLa [3]) of 8.7 nM and an inhibition (Capra hircus [14]) of 19%.

Compound `CC[C@H](C)[C@@H]([C@H](O)CC(=O)NC[C@H]1O[C@@H](C(=O)NCc2ccccc2)[C@@H](OC)[C@@H]1OC)N(C)C(=O)[C@@H](NC(=O)[C@@H](NC)C(C)C)C(C)C` has an IC50 (HeLa [3]) of 16 nM.

With `CC[C@H](C)[C@@H]([C@H](CC(=O)NC[C@H]1O[C@H](C(=O)N[C@@H](Cc2ccccc2)c2nccs2)[C@@H](OC)[C@@H]1OC)OC)N(C)C(=O)[C@@H](NC(=O)[C@@H](NC)C(C)C)C(C)C` the IC50 (HeLa [3]) was 9.9 nM and the inhibition (Capra hircus [14]) was 10%.

Compound `CC[C@H](C)[C@@H](/C=C/C(=O)NC[C@H]1O[C@@H](C(=O)N[C@@H](Cc2ccccc2)C2=NCCS2)[C@@H](OC)[C@@H]1OC)N(C)C(=O)[C@@H](NC(=O)[C@H](C(C)C)N(C)C)C(C)C` has an IC50 (HeLa [3]) of 8.8 nM and an inhibition (Capra hircus [14]) of 21%.

In the case of `CC[C@]12C=CCN3CC[C@@]4(c5cc([C@@]6(C(=O)OC)C[C@@H]7C[C@@H](C(C)(F)F)CN(Cc8c6[nH]c6ccccc86)C7)c(OC)cc5N(C)[C@H]4[C@@](O)(C(=O)OC)[C@@H]1OC(C)=O)[C@@H]32` [VINFLUNINE], the Activity (SK-N-SH [15]) is reported as 50% and the Activity (SK-N-SH [16]) is reported as 70%.
